Test results from ChEMBL document CHEMBL5338794, “Optimization of Orally Bioavailable Antileishmanial 2,4,5-Trisubstituted Benzamides” (J Med Chem, 2023).
≈ marks a conversion by molar mass, not a printed value. Calls of active or inactive are those of the source. No cut-off for these calls is given here.

Assays:
Leishmania mexicana [1] = experiment: Antileishmanial activity against renilla luciferase-expressing Leishmania mexicana promastigotes infected in mouse J774.A1 cells assessed as inhibition of intracellular amastigotes growth incubated for 96 hrs by Renilla luciferase assay; type: functional, organism-based; settings: J774.A1, 96 h
BJ = experiment: Cytotoxicity against human BJ cells assessed as reduction in cell viability incubated for 72 hrs by Cell TiterGlo assay; type: functional, cell-based
[2] = Cmax in CD-1 mouse at 3 mg/kg,iv and measured upto 24 hrs by LC-MS/MS analysis; type: ADME, organism-based; design: dose 3 mg/kg, time < 24 hrs, route iv; settings: in vivo
Procedure, shortened: (§1)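 Single intravenous dose to mice at 3 mg/kg. Plasma concentration–time profile used for t1/2, Cmax, AUC, clearance and steady-state volume of distribution.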

[3] = Kinetic aqueous solubility of the compound in PBS at pH 7.4 incubated for 18 hrs by LC-MS analysis; type: physicochemical; settings: read-out: Kinetic_solubility
[4] = Metabolic stability in CD-1 mouse liver microsomes assessed as half life at 1 uM and measured upto 60 mins in presence of NADPH regenerating system by LC-MS/MS analysis; type: ADME, Microsome; settings: 1 h
Procedure, shortened: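 Half-life and intrinsic clearance determined by incubation with mouse liver microsomes.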

[5] = Half life in CD-1 mouse at 3 mg/kg,iv and measured upto 24 hrs by LC-MS/MS analysis; type: ADME, organism-based; settings: in vivo; procedure, shortened: as §1
[6] = AUC in CD-1 mouse at 3 mg/kg,iv and measured upto 24 hrs by LC-MS/MS analysis; type: ADME, organism-based; design: time < 24 hrs, dose 3 mg/kg, route iv; settings: in vivo; procedure, shortened: as §1
[7] = Clearance in CD-1 mouse at 3 mg/kg,iv and measured upto 24 hrs by LC-MS/MS analysis; type: ADME, organism-based; settings: in vivo; procedure, shortened: as §1
[8] = Volume of distribution in CD-1 mouse at 3 mg/kg,iv and measured upto 24 hrs by LC-MS/MS analysis; type: ADME, organism-based; settings: in vivo; procedure, shortened: as §1
[9] = Half life in CD-1 mouse at 10 mg/kg,po and measured upto 24 hrs by LC-MS/MS analysis; type: ADME, organism-based; settings: in vivo
Procedure, shortened: (§2)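 Single oral dose to mice at 10 mg/kg, in 20% PEG 400/80% (20% SBE-beta-CD in water). Plasma concentration–time profile used for t1/2, Cmax, Tmax, AUC, CL, apparent Vd and bioavailability (F).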

[10] = Cmax in CD-1 mouse at 10 mg/kg,po and measured upto 24 hrs by LC-MS/MS analysis; type: ADME, organism-based; design: dose 10 mg/kg, time < 24 hrs, route po; settings: in vivo; procedure, shortened: as §2
[11] = Tmax in CD-1 mouse at 10 mg/kg,po and measured upto 24 hrs by LC-MS/MS analysis; type: ADME, organism-based; settings: in vivo; procedure, shortened: as §2
[12] = AUC in CD-1 mouse at 10 mg/kg,po and measured upto 24 hrs by LC-MS/MS analysis; type: ADME, organism-based; design: time < 24 hrs, dose 10 mg/kg, route po; settings: in vivo; procedure, shortened: as §2
[13] = Clearance in CD-1 mouse at 10 mg/kg,po and measured upto 24 hrs by LC-MS/MS analysis; type: ADME, organism-based; settings: in vivo; procedure, shortened: as §2
[14] = Volume of distribution in CD-1 mouse at 10 mg/kg,po and measured upto 24 hrs by LC-MS/MS analysis; type: ADME, organism-based; settings: in vivo; procedure, shortened: as §2
[15] = Oral bioavailability in CD-1 mouse at 10 mg/kg and measured upto 24 hrs by LC-MS/MS analysis; type: ADME, organism-based; settings: in vivo; procedure, shortened: as §2
Plasma [16] = experiment: Time during which plasma concentration exceeds EC50 for inhibition of proliferation of luciferase expressing Leishmania mexicana intracellular amastigotes cultured in mouse J774.A1 cells infected to CD-1 mouse at 3 mg/kg,iv by LC-MS/MS analysis; type: organism-based; settings: in vivo
Plasma [17] = experiment: Time during which plasma concentration exceeds EC50 for inhibition of proliferation of luciferase expressing Leishmania mexicana intracellular amastigotes cultured in mouse J774.A1 cells infected to CD-1 mouse at 10 mg/kg,po by LC-MS/MS analysis; type: organism-based; settings: in vivo
Procedure, shortened: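 Time that plasma concentration stays above the intracellular-amastigote EC50, read from the plasma profile after a single oral dose at 10 mg/kg in 20% PEG 400/80% (20% SBE-beta-CD in water).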

Leishmania mexicana [18] = experiment: Antileishmanial activity against Leishmania mexicana MNZY/BZ/62/M379 promastigotes infected in BALB/c mouse assessed as fold reduction in footpad lesion development by measuring lesion size at 50 mg/kg, po QD for 10 days administered at day 18 postinfection and measured at 5 weeks postinfection by caliper analysis; type: functional; settings: time 10 day
Procedure, shortened: (§3)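 BALB/c mice, 5 per group, infected with L. mexicana by footpad injection. Vehicle or HCl salt of compound given by oral gavage at 50 mg/kg/day for 10 consecutive days from day 18 postinfection. Lesion size measured by caliper up to 5 weeks postinfection, reported as mean ± SD. Groups compared by Mann–Whitney.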

Leishmania mexicana [19] = experiment: Antileishmanial activity against Leishmania mexicana MNZY/BZ/62/M379 promastigotes infected in BALB/c mouse assessed as footpad lesion development at 50 mg/kg, po QD for 10 days administered at day 18 postinfection and measured after 5 weeks postinfection by caliper analysis; type: functional, organism-based; settings: time 10.0 day; procedure, shortened: as §3

| SMILES | EC50 (Leishmania mexicana [1]) [nM] | EC50 (BJ) [nM] | Cmax [2] [nM] | solubility kinetic at 18 h [3] [µM] | t1/2 [4] [h] | t1/2 [5] [h] | AUC [6] [µM·h] | CL [7] [mL/min/kg] | Vd [8] [L/kg] | t1/2 [9] [h] | Cmax [10] [nM] | Tmax [11] [h] | AUC [12] [µM·h] | CL/F [13] [mL/min/kg] | Vd [14] [L/kg] | F [15] [%] | T>EC50 (Plasma [16]) [h] | T>EC50 (Plasma [17]) [h] | fold change (FC) (Leishmania mexicana [18]) | Activity (Leishmania mexicana [19]) |
| --- | --- | --- | --- | --- | --- | --- | --- | --- | --- | --- | --- | --- | --- | --- | --- | --- | --- | --- | --- | --- |
| O=C(Nc1ccc(Cl)c(Cl)c1)c1ccc(N2CCNCC2)c([N+](=O)[O-])c1 | 700 | 15000 | 1950 | 46 (≈ 18.2 µg/mL) | 1.92 | 3.4 | 2.85 | 42.8 | 9.3 | 3.6 | 1000 | 2 | 7.82 | 53.5 | 6.8 | 80 | 1.5 | 5.5 | 10 | inactive |
| Cc1ccc(-c2nc3ccccc3s2)cc1NC(=O)c1cc([N+](=O)[O-])c(N2CCN(C)CC2)cc1Cl | 800 | > 25000 | – | < 0.3 | 0.217 | – | – | – | – | – | – | – | – | – | – | – | – | – | – | – |
| O=C(Nc1cncc(-c2nc3ccccc3o2)c1)c1cc([N+](=O)[O-])c(N2CCNCC2)cc1Cl | 800 | 3100 | – | 12.4 (≈ 5.94 µg/mL) | 2.17 | – | – | – | – | – | – | – | – | – | – | – | – | – | – | – |
